Experimental data published in ChEMBL document CHEMBL1949625, “Hydroxyl may not be indispensable for raltegravir: Design, synthesis and SAR Studies of raltegravir derivatives as HIV-1 inhibitors” (Eur J Med Chem, 2012).

Legend:
[1] = Cytotoxicity against human TZM-bl cells after 48 hrs by MTT assay; format: cell-based
Outline: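 TZM-bl cells plated and incubated 18 h at 37 °C, then exposed to compounds for 48 h. MTT (5 mg/mL, 20 uL) added for 3 h at 37 °C; plates shaken 10 min at room temperature. OD550 read with 690 nm reference.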

[2] = tested on: Human immunodeficiency virus 1; assay: Antiviral activity against HIV1 harboring VSV glycoprotein-G co-transfected with luciferase gene infected in human TZM-bl cells assessed as inhibition of viral replication at 10 uM after 48 hrs by microplate luminometer based luciferase assay; format: functional; details: for inhibition at 10 µM: Human immunodeficiency virus 1, TZM-bl, 48 h
Outline: (§1)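 TZM-bl cells seeded at 10^4 cells/well; next day compounds (from DMSO stocks) added, then pseudotyped virus; final DMSO 2% in all wells. Incubated 48 h at 37 °C, humidified CO2. Steady-glow substrate added directly, lysis 20 min in dark, luciferase luminescence read. AZT and MK-0518 as assay controls. Primary screen run at 10 μM.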

[3] = tested on: Human immunodeficiency virus 1; assay: Antiviral activity against HIV1 harboring VSV glycoprotein-G co-transfected with luciferase gene infected in human TZM-bl cells assessed as inhibition of viral replication after 48 hrs by microplate luminometer based luciferase assay; format: functional, organism-based; details: Human immunodeficiency virus 1, TZM-bl; outline: as §1

Structure (SMILES) | Activity [1] | inhibition at 10 µM [2] [%] | IC50 [3] [nM] | inhibition (INH) [2] [%]
COc1nc(C(C)(C)NC(=O)c2nnc(C)o2)nc(C(=O)NCc2ccc(F)cc2)c1[O-].[K+] | Non-toxic | 92.9 | 200 | –
COc1nc(C(C)(C)NC(=O)c2nnc(C)o2)nc(C(=O)NCc2ccc(F)cc2)c1O | Non-toxic | – | – | 94.1
Cc1nnc(C(=O)NC(C)(C)c2nc(NCc3ccc(F)cc3)c(O)c(C(=O)NCc3ccc(F)cc3)n2)o1 | Non-toxic | 47.5 | – | –
CC(=O)Oc1c(C(=O)NCc2ccc(F)cc2)nc(C(C)(C)NC(=O)c2nnc(C)o2)n(C)c1=O | Non-toxic | 95.1 | 1 | –
Cc1nnc(C(=O)NC(C)(C)c2nc(C(=O)NCc3ccc(F)cc3)c(OS(C)(=O)=O)c(=O)n2C)o1 | Non-toxic | 92.7 | 2.4 | –
Cc1nnc(C(=O)NC(C)(C)c2nc(C(=O)NCc3ccc(F)cc3)c(OC(=O)c3ccccc3)c(=O)n2C)o1 | Non-toxic | 100 | 4e-05 | –
Cc1cc(C)c(S(=O)(=O)Oc2c(C(=O)NCc3ccc(F)cc3)nc(C(C)(C)NC(=O)c3nnc(C)o3)n(C)c2=O)c(C)c1 | Non-toxic | 94.9 | 0.04 | –
COc1nc(C(C)(C)NC(=O)c2nnc(C)o2)nc(C(=O)NCc2ccc(F)cc2)c1OC(C)=O | Non-toxic | 94.2 | 7.3 | –
COc1nc(C(C)(C)NC(=O)c2nnc(C)o2)nc(C(=O)NCc2ccc(F)cc2)c1OS(C)(=O)=O | Non-toxic | 88.3 | 32.8 | –
COc1nc(C(C)(C)NC(=O)c2nnc(C)o2)nc(C(=O)NCc2ccc(F)cc2)c1OC(=O)c1ccccc1 | Non-toxic | 93.4 | 14.7 | –
COc1nc(C(C)(C)NC(=O)c2nnc(C)o2)nc(C(=O)NCc2ccc(F)cc2)c1OS(=O)(=O)c1c(C)cc(C)cc1C | Non-toxic | 79.7 | 1200 | –
CCN(CC)C(=O)C(=O)NC(C)(C)c1nc(C(=O)OC)c(OC(=O)c2ccccc2)c(=O)n1C | Non-toxic | -2.7 | – | –
CCN(CC)C(=O)C(=O)NC(C)(C)c1nc(C(=O)NCc2ccc(F)cc2)c(O)c(=O)n1C | Non-toxic | 95.5 | 0.5 | –
CCN(CC)C(=O)C(=O)NC(C)(C)c1nc(C(=O)NCc2ccc(F)cc2)c(OC(C)=O)c(=O)n1C | Non-toxic | 94.2 | 0.062 | –
CCN(CC)C(=O)C(=O)NC(C)(C)c1nc(C(=O)NCc2ccc(F)cc2)c(OS(C)(=O)=O)c(=O)n1C | Non-toxic | 93.7 | 0.64 | –
CCN(CC)C(=O)C(=O)NC(C)(C)c1nc(C(=O)NCc2ccc(F)cc2)c(OC(=O)c2ccccc2)c(=O)n1C | Non-toxic | 92.8 | 8e-05 | –
CCN(CC)C(=O)C(=O)NC(C)(C)c1nc(C(=O)NCc2ccc(F)cc2)c(OS(=O)(=O)c2c(C)cc(C)cc2C)c(=O)n1C | Non-toxic | 77.7 | 0.3 | –
CCN(CC)C(=O)C(=O)NC(C)(C)c1nc(OC)c(OC(=O)c2ccccc2)c(C(=O)OC)n1 | Non-toxic | 19.8 | – | –
CCN(CC)C(=O)C(=O)NC(C)(C)c1nc(OC)c(O)c(C(=O)NCc2ccc(F)cc2)n1 | Non-toxic | 44.9 | – | –
CCN(CC)C(=O)C(=O)NC(C)(C)c1nc(OC)c(OC(C)=O)c(C(=O)NCc2ccc(F)cc2)n1 | Non-toxic | 59.3 | – | –
CCN(CC)C(=O)C(=O)NC(C)(C)c1nc(OC)c(OS(C)(=O)=O)c(C(=O)NCc2ccc(F)cc2)n1 | Non-toxic | 28.6 | – | –
CCN(CC)C(=O)C(=O)NC(C)(C)c1nc(OC)c(OC(=O)c2ccccc2)c(C(=O)NCc2ccc(F)cc2)n1 | Non-toxic | 52.1 | – | –
CCN(CC)C(=O)C(=O)NC(C)(C)c1nc(OC)c(OS(=O)(=O)c2c(C)cc(C)cc2C)c(C(=O)NCc2ccc(F)cc2)n1 | Non-toxic | 6 | – | –
Cc1nnc(C(=O)NC(C)(C)c2nc(C(=O)NCc3ccc(F)cc3)c(O)c(=O)n2C)o1 [RALTEGRAVIR POTASSIUM] | – | 95.1 | 8 | –
Cc1cn([C@H]2C[C@H](N=[N+]=[N-])[C@@H](CO)O2)c(=O)[nH]c1=O [ZIDOVUDINE] | – | 100 | – | –
